Results as given in PMC10349574 (Drug Design, Development and Therapy, 2023).
Entries after “also recorded” stand apart in the source; their conditions may differ.

Experiments:
DU145 cells [1] = experiment: Cell cycle assay, propidium iodide flow cytometry; type: cell-based; settings: DU145, 24 h
How it was run: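 DU145 cells were treated 24 h after plating with increasing test compound concentrations (3, 10, 30 μM) or silibinin (30 μM), and harvested 24 h later. They were PBS-washed, fixed in ice-cold 70% ethanol for ≥24 h, rewashed in room-temperature PBS and stained with propidium iodide plus RNase-A (30 min, 37 °C). Flow cytometry followed. Data are mean ± SD of three experiments.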

DU145 cells [2] = experiment: Apoptosis assay, Annexin V-FITC/Propidium Iodide flow cytometry; type: cell-based; settings: 24 h
How it was run: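 DU145 cells in six-well plates were treated 24 h at 37 °C with vehicle, test compound (3, 10, 30 μM) or silibinin reference (30 μM). Cells were harvested, washed in ice-cold PBS, stained with an Annexin V-FITC apoptosis kit and analysed by flow cytometry. Data are mean ± SD of three individual experiments.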

[3] = cited from earlier work

Compound | effect on cell cycle (in words) (DU145 cells [1]) | induction of apoptosis (in words) (DU145 cells [2]; DU145, 3, 10 and 30 μM) | ability to promote DU145 cell apoptosis relative to silibinin (DU145 cells [2]; DU145, same concentration of 30 μM) | Solubility in H2O [3]
COc1cc(C2Oc3cc(C4Oc5cc(O)cc(O)c5C(=O)C4OC(=O)CCC(=O)O[C@H]4O[C@@H](CO)C(O)[C@@H](O)[C@@H]4O)ccc3OC2CO)ccc1O (stereo partly drawn) [Compound 15, 5,7-Dihydroxy-2-[3-(4-hydroxy-3-methoxyphenyl)-2-(hydroxymethyl)-2,3-dihydrobenzo[b][1,4]dioxin-6-yl]-4-oxochroman-3-yl [(2R,3S,4R,6S)-3,4,5-trihydroxy-6-(hydroxymethyl)tetrahydro-2H-pyran-2-yl] succinate] | arrested cell cycle at G2/M phase; also recorded: blocked the tumor cells in G2/M -phase progression | induced apoptosis in DU145 cells; also recorded: markedly induced cell apoptosis in a dose-dependent manner | approximately 2 times | 
COc1cc(C2Oc3cc([C@H]4Oc5cc(O)cc(O)c5C(=O)[C@@H]4O)ccc3OC2CO)ccc1O (stereo partly shown) [Silibinin] |  |  |  | less than 0.4 mg/L
